From ChEMBL document CHEMBL3102805, “Truncated Orexin Peptides: Structure-Activity Relationship Studies” (ACS Med Chem Lett, 2013)
Where a SMILES comes first, the peptide text is derived from it.

How the values were obtained:
[1] = target: T1, Orexin/Hypocretin receptor type 1 (Homo sapiens) (UniProt O43613); test: Agonist activity at human OX1 receptor overexpressed in CHO-RD-HGA16 cells assessed as calcium mobilization at 10 uM after 15 mins by fluorescence assay relative to control; assay type: functional, cell-based
T1 sequence (whole entry): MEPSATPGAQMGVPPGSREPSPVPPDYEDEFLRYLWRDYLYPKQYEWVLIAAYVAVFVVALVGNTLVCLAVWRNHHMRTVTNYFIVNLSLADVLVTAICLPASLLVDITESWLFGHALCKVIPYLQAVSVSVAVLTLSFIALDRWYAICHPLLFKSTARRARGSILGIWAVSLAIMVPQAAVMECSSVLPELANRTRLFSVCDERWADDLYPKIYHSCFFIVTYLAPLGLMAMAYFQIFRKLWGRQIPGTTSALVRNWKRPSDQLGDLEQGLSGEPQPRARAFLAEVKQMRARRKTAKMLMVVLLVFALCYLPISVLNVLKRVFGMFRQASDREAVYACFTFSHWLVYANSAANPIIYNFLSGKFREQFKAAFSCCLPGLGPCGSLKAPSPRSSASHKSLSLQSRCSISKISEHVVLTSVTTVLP

Homo sapiens = species on record: Homo sapiens; test: Selectivity ratio of EC50 for human OX2 receptor to EC50 for human OX1 receptor
[2] = target: T2, Orexin/Hypocretin receptor type 1 (Homo sapiens, UniProt O43613); test: Agonist activity at human OX1 receptor overexpressed in CHO-RD-HGA16 cells assessed as calcium mobilization after 15 mins by fluorescence assay; assay type: functional, cell-based
T2 sequence (O43613 whole entry): T1 sequence (whole entry)
Method in brief: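 EC50 from 8-point half-log concentration-response curves. Values are means of at least three independent experiments in duplicate, with SEM, or means of two independent duplicate experiments.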

Orexin receptor type 2 = target: T3, Orexin receptor type 2 (Homo sapiens, UniProt O43614); test: Agonist activity at human OX2 receptor overexpressed in CHO-RD-HGA16 cells assessed as calcium mobilization after 15 mins by fluorescence assay; assay type: functional, cell-based
T3 sequence (O43614 whole entry): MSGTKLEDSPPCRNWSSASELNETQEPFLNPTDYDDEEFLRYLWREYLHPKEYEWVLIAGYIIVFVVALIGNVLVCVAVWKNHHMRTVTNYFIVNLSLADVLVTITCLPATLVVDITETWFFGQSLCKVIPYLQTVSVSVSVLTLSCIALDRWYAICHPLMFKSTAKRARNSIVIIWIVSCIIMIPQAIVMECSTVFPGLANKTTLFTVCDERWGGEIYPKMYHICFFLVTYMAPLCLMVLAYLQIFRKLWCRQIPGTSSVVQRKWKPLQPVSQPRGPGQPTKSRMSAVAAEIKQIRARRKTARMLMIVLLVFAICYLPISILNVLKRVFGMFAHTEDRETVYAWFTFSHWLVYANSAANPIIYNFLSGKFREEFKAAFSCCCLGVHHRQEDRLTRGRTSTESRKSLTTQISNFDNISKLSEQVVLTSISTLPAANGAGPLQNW

SMILES	Calcium response at 10 uM relative to control [1] [%]	Ratio EC50 (Homo sapiens)	EC50 [2] [µM]	EC50 (Orexin receptor type 2) [µM]
CC[C@H](C)[C@H](NC(=O)CNC(=O)[C@H](C)NC(=O)[C@H](C)NC(=O)[C@H](Cc1cnc[nH]1)NC(=O)[C@H](CC(N)=O)NC(=O)CNC(=O)[C@H](C)NC(=O)CNC(=O)[C@@H](N)Cc1cnc[nH]1)C(=O)N[C@@H](CC(C)C)C(=O)N[C@H](C(=O)N[C@@H](CC(C)C)C(N)=O)[C@@H](C)O (H-HGAGNHAAGILTL-NH2)	< 50	–	–	–
CC[C@H](C)[C@H](NC(=O)CNC(=O)[C@H](C)NC(=O)[C@H](C)NC(=O)[C@H](Cc1cnc[nH]1)NC(=O)[C@H](CC(N)=O)NC(=O)CNC(=O)[C@H](CO)NC(=O)[C@H](C)NC(=O)[C@H](CCC(N)=O)NC(=O)[C@H](CC(C)C)NC(=O)[C@H](CC(C)C)NC(=O)[C@H](CCCNC(=N)N)NC(=O)[C@H](CCC(N)=O)NC(=O)[C@H](CC(C)C)NC(=O)[C@@H](N)CCCNC(=N)N)C(=O)N[C@@H](CC(C)C)C(=O)N[C@H](C(=O)N[C@@H](CCSC)C(N)=O)[C@@H](C)O (H-RLQRLLQASGNHAAGILTM-NH2)	–	0.7	0.144	0.0993
CC[C@H](C)[C@H](NC(=O)CNC(=O)[C@H](C)NC(=O)[C@H](C)NC(=O)[C@H](Cc1cnc[nH]1)NC(=O)[C@H](CC(N)=O)NC(=O)CNC(=O)[C@H](C)NC(=O)CNC(=O)[C@H](Cc1cnc[nH]1)NC(=O)[C@H](CC(C)C)NC(=O)[C@H](CC(C)C)NC(=O)[C@H](C)NC(=O)[C@@H](N)Cc1ccc(O)cc1)C(=O)N[C@@H](CC(C)C)C(=O)N[C@H](C(=O)N[C@@H](CC(C)C)C(N)=O)[C@@H](C)O (H-YALLHGAGNHAAGILTL-NH2)	–	5.6	0.0789	0.439
CC[C@H](C)[C@H](NC(=O)CNC(=O)[C@H](C)NC(=O)[C@H](C)NC(=O)[C@H](Cc1cnc[nH]1)NC(=O)[C@H](CC(N)=O)NC(=O)CNC(=O)[C@H](C)NC(=O)CNC(=O)[C@H](Cc1cnc[nH]1)NC(=O)[C@H](CC(C)C)NC(=O)[C@H](C)NC(=O)[C@H](CCC(=O)O)NC(=O)[C@@H](N)Cc1ccc(O)cc1)C(=O)N[C@@H](CC(C)C)C(=O)N[C@H](C(=O)N[C@@H](CC(C)C)C(N)=O)[C@@H](C)O (H-YEALHGAGNHAAGILTL-NH2)	–	8.9	0.212	1.89
CC[C@H](C)[C@H](NC(=O)CNC(=O)[C@H](C)NC(=O)[C@H](C)NC(=O)[C@H](Cc1cnc[nH]1)NC(=O)[C@H](CC(N)=O)NC(=O)CNC(=O)[C@H](C)NC(=O)CNC(=O)[C@H](Cc1cnc[nH]1)NC(=O)[C@H](C)NC(=O)[C@H](CC(C)C)NC(=O)[C@H](CCC(=O)O)NC(=O)[C@@H](N)Cc1ccc(O)cc1)C(=O)N[C@@H](CC(C)C)C(=O)N[C@H](C(=O)N[C@@H](CC(C)C)C(N)=O)[C@@H](C)O (H-YELAHGAGNHAAGILTL-NH2)	–	2.4	3.23	7.85
CC[C@H](C)[C@H](NC(=O)CNC(=O)[C@H](C)NC(=O)[C@H](C)NC(=O)[C@H](Cc1cnc[nH]1)NC(=O)[C@H](CC(N)=O)NC(=O)CNC(=O)[C@H](C)NC(=O)CNC(=O)[C@H](C)NC(=O)[C@H](CC(C)C)NC(=O)[C@H](CC(C)C)NC(=O)[C@H](CCC(=O)O)NC(=O)[C@@H](N)Cc1ccc(O)cc1)C(=O)N[C@@H](CC(C)C)C(=O)N[C@H](C(=O)N[C@@H](CC(C)C)C(N)=O)[C@@H](C)O (H-YELLAGAGNHAAGILTL-NH2)	–	3.9	0.493	1.91
CC[C@H](C)[C@H](NC(=O)CNC(=O)[C@H](C)NC(=O)[C@H](C)NC(=O)[C@H](Cc1cnc[nH]1)NC(=O)[C@H](CC(N)=O)NC(=O)CNC(=O)[C@H](C)NC(=O)[C@H](C)NC(=O)[C@H](Cc1cnc[nH]1)NC(=O)[C@H](CC(C)C)NC(=O)[C@H](CC(C)C)NC(=O)[C@H](CCC(=O)O)NC(=O)[C@@H](N)Cc1ccc(O)cc1)C(=O)N[C@@H](CC(C)C)C(=O)N[C@H](C(=O)N[C@@H](CC(C)C)C(N)=O)[C@@H](C)O (H-YELLHAAGNHAAGILTL-NH2)	–	3.4	0.422	1.44
CC[C@H](C)[C@H](NC(=O)CNC(=O)[C@H](C)NC(=O)[C@H](C)NC(=O)[C@H](Cc1cnc[nH]1)NC(=O)[C@H](CC(N)=O)NC(=O)[C@H](C)NC(=O)[C@H](C)NC(=O)CNC(=O)[C@H](Cc1cnc[nH]1)NC(=O)[C@H](CC(C)C)NC(=O)[C@H](CC(C)C)NC(=O)[C@H](CCC(=O)O)NC(=O)[C@@H](N)Cc1ccc(O)cc1)C(=O)N[C@@H](CC(C)C)C(=O)N[C@H](C(=O)N[C@@H](CC(C)C)C(N)=O)[C@@H](C)O (H-YELLHGAANHAAGILTL-NH2)	–	1.3	1.04	1.36
CC[C@H](C)[C@H](NC(=O)CNC(=O)[C@H](C)NC(=O)[C@H](C)NC(=O)[C@H](Cc1cnc[nH]1)NC(=O)[C@H](C)NC(=O)CNC(=O)[C@H](C)NC(=O)CNC(=O)[C@H](Cc1cnc[nH]1)NC(=O)[C@H](CC(C)C)NC(=O)[C@H](CC(C)C)NC(=O)[C@H](CCC(=O)O)NC(=O)[C@@H](N)Cc1ccc(O)cc1)C(=O)N[C@@H](CC(C)C)C(=O)N[C@H](C(=O)N[C@@H](CC(C)C)C(N)=O)[C@@H](C)O (H-YELLHGAGAHAAGILTL-NH2)	–	0.8	3.07	2.32
CC[C@H](C)[C@H](NC(=O)CNC(=O)[C@H](C)NC(=O)[C@H](C)NC(=O)[C@H](C)NC(=O)[C@H](CC(N)=O)NC(=O)CNC(=O)[C@H](C)NC(=O)CNC(=O)[C@H](Cc1cnc[nH]1)NC(=O)[C@H](CC(C)C)NC(=O)[C@H](CC(C)C)NC(=O)[C@H](CCC(=O)O)NC(=O)[C@@H](N)Cc1ccc(O)cc1)C(=O)N[C@@H](CC(C)C)C(=O)N[C@H](C(=O)N[C@@H](CC(C)C)C(N)=O)[C@@H](C)O (H-YELLHGAGNAAAGILTL-NH2)	–	0.5	3.06	1.58
CC[C@H](C)[C@H](NC(=O)CNC(=O)[C@H](C)NC(=O)[C@H](C)NC(=O)[C@H](Cc1cnc[nH]1)NC(=O)[C@H](CC(N)=O)NC(=O)CNC(=O)[C@H](C)NC(=O)[C@@H]1CCCN1C(=O)[C@H](Cc1cnc[nH]1)NC(=O)[C@H](CC(C)C)NC(=O)[C@H](CC(C)C)NC(=O)[C@H](CCC(=O)O)NC(=O)[C@@H](N)Cc1ccc(O)cc1)C(=O)N[C@@H](CC(C)C)C(=O)N[C@H](C(=O)N[C@@H](CC(C)C)C(N)=O)[C@@H](C)O (H-YELLHPAGNHAAGILTL-NH2)	–	0.9	2.48	2.18
CC[C@H](C)[C@H](NC(=O)CNC(=O)[C@H](C)NC(=O)[C@H](C)NC(=O)[C@H](Cc1cnc[nH]1)NC(=O)[C@H](CC(N)=O)NC(=O)CNC(=O)[C@H](C)NC(=O)CNC(=O)[C@@H]1CCCN1C(=O)[C@H](CC(C)C)NC(=O)[C@H](CC(C)C)NC(=O)[C@H](CCC(=O)O)NC(=O)[C@@H](N)Cc1ccc(O)cc1)C(=O)N[C@@H](CC(C)C)C(=O)N[C@H](C(=O)N[C@@H](CC(C)C)C(N)=O)[C@@H](C)O (H-YELLPGAGNHAAGILTL-NH2)	–	1.7	1.2	1.99
CC[C@H](C)[C@H](NC(=O)CNC(=O)[C@H](C)NC(=O)[C@H](C)NC(=O)[C@H](Cc1cnc[nH]1)NC(=O)[C@H](CC(N)=O)NC(=O)CNC(=O)[C@H](C)NC(=O)CNC(=O)[C@H](Cc1cnc[nH]1)NC(=O)[C@@H]1CCCN1C(=O)[C@H](CC(C)C)NC(=O)[C@H](CCC(=O)O)NC(=O)[C@@H](N)Cc1ccc(O)cc1)C(=O)N[C@@H](CC(C)C)C(=O)N[C@H](C(=O)N[C@@H](CC(C)C)C(N)=O)[C@@H](C)O (H-YELPHGAGNHAAGILTL-NH2)	–	1.4	1.13	1.61
CC[C@H](C)[C@H](NC(=O)CNC(=O)[C@H](C)NC(=O)[C@H](C)NC(=O)[C@H](Cc1cnc[nH]1)NC(=O)[C@H](CC(N)=O)NC(=O)CNC(=O)[C@H](C)NC(=O)CNC(=O)[C@H](Cc1cnc[nH]1)NC(=O)[C@H](CC(C)C)NC(=O)[C@@H]1CCCN1C(=O)[C@H](CCC(=O)O)NC(=O)[C@@H](N)Cc1ccc(O)cc1)C(=O)N[C@@H](CC(C)C)C(=O)N[C@H](C(=O)N[C@@H](CC(C)C)C(N)=O)[C@@H](C)O (H-YEPLHGAGNHAAGILTL-NH2)	–	1.2	0.865	1.01
CC[C@H](C)[C@H](NC(=O)CNC(=O)[C@H](C)NC(=O)[C@H](C)NC(=O)[C@H](Cc1cnc[nH]1)NC(=O)[C@H](CC(N)=O)NC(=O)CNC(=O)[C@H](C)NC(=O)CNC(=O)[C@H](Cc1cnc[nH]1)NC(=O)[C@H](CC(C)C)NC(=O)[C@H](CC(C)C)NC(=O)[C@@H]1CCCN1C(=O)[C@@H](N)Cc1ccc(O)cc1)C(=O)N[C@@H](CC(C)C)C(=O)N[C@H](C(=O)N[C@@H](CC(C)C)C(N)=O)[C@@H](C)O (H-YPLLHGAGNHAAGILTL-NH2)	–	5.1	0.143	0.729
